How the values were obtained:
[1] = target: T1, DNA topoisomerase 1 (Homo sapiens) (UniProt P11387); experiment: Inhibition of recombinant topoisomerase 1 (unknown origin) assessed as DNA cleavage using 3'-[32P]-labeled 117-bp DNA oligonucleotide at 1 uM by PAGE assay; design: Activity: scale not given: the % may be the effect or the level left
T1 sequence (whole entry): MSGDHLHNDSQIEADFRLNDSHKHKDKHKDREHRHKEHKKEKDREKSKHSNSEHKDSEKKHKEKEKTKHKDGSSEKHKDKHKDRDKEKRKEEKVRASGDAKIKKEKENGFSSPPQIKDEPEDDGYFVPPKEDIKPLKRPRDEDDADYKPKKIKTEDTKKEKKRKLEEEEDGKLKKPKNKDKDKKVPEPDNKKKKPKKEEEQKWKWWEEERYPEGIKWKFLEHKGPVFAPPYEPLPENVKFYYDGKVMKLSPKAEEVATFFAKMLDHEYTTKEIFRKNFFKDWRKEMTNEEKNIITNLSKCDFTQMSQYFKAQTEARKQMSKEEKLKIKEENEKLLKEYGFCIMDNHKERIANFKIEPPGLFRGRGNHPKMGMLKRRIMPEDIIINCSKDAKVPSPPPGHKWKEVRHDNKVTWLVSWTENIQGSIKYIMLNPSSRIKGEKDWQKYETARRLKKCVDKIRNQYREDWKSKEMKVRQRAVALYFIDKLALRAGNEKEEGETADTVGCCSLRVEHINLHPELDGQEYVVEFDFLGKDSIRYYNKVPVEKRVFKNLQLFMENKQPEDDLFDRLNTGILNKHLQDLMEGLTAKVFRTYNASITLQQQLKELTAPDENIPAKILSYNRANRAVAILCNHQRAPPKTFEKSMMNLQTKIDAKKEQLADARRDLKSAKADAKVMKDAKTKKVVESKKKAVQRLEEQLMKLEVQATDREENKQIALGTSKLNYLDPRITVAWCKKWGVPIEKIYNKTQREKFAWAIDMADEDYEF
In short: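 Approx. 2 nM 3′-[³²P]-labeled double-stranded DNA incubated with recombinant Top1 and compound at 0.1, 1, 10 or 100 μM for 20 min at 25 °C. Stopped with 0.5% SDS and run on a denaturing gel. […] Run twice.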

[2] = tested on: UACC-62; experiment: Growth inhibition of human UACC62 cells by five-dose growth inhibition assay; format: functional
[3] = tested on: SN12C; experiment: Growth inhibition of human SN12C cells by five-dose growth inhibition assay; format: functional
[4] = Growth inhibition of human SF539 cells by five-dose growth inhibition assay; format: functional; conditions: SF-539
[5] = tested on: HCT-116; experiment: Growth inhibition of human HCT116 cells by five-dose growth inhibition assay; format: functional
[6] = Growth inhibition of human NCI60 cells assessed as cell growth at 10 uM; format: functional; conditions: read-out: Activity
In short: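 NCI-60 single-dose screen at 10 μM across ~60 human cancer cell lines. Reported as growth percent relative to vehicle-treated control, averaged over all lines tested as a mean growth percent.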

[7] = tested on: OVCAR-3; experiment: Growth inhibition of human OVCAR3 cells by five-dose growth inhibition assay; format: functional
[8] = target: T2, Tyrosyl-DNA phosphodiesterase 2 (Homo sapiens, UniProt O95551); experiment: Inhibition of human recombinant TPD2 activity using 5'phosphotyrosine-containing 19-mer single-stranded oligonucleotide DNA substrate by PAGE assay
T2 sequence (O95551 whole entry): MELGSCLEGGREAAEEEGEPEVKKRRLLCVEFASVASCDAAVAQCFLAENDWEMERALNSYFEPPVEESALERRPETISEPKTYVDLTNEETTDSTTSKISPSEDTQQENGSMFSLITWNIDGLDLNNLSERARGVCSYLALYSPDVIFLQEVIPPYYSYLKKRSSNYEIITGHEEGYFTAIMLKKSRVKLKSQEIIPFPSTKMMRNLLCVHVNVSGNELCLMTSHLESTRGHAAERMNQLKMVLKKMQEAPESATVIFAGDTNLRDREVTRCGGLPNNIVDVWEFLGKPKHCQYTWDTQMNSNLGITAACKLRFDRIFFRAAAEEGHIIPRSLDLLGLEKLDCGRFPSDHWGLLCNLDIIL

[9] = target: Tyrosyl-DNA phosphodiesterase 1 (Homo sapiens, UniProt Q9NUW8); experiment: Inhibition of recombinant TPD1 (unknown origin) activity using 3'-phosphotyrosine-containing 5'-[32P]-labeled single-stranded DNA oligonucleotide by PAGE assay
[10] = tested on: MCF7; experiment: Growth inhibition of human MCF7 cells by five-dose growth inhibition assay; format: functional

Sequence of Tyrosyl-DNA phosphodiesterase 1 (Q9NUW8 whole entry): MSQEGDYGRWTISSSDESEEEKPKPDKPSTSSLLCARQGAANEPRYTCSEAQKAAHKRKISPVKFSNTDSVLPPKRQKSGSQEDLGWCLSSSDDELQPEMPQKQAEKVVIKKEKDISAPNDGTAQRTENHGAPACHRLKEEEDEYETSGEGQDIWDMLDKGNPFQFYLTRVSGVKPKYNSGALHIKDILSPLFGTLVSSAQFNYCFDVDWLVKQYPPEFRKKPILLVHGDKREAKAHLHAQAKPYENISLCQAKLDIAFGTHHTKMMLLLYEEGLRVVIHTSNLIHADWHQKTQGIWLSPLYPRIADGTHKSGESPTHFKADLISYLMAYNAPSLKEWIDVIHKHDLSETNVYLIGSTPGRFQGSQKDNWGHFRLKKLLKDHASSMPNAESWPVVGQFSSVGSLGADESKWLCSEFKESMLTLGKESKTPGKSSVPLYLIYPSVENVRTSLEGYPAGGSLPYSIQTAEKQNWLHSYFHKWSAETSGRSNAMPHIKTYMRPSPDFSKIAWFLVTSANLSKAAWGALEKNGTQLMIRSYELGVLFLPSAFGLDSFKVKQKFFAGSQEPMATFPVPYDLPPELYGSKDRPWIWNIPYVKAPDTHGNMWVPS

Structure (SMILES): O=C1c2ccccc2-c2c1c1ccc(I)cc1c(=O)n2C[C@H](O)CO
- Activity [1]: 50%
- GI50 [2]: 2.14 µM
- GI50 [3]: 4.27 µM
- GI50 [4]: 3.02 µM
- GI50 [5]: 0.631 µM
- growth at 10 µM [6]: 39.7%
- GI50 [7]: 5.27 µM
- IC50 [8]: > 111 µM
- IC50 [9]: > 111 µM
- GI50 [10]: 0.331 µM

Reference: ChEMBL document CHEMBL3580647, “Discovery of potent indenoisoquinoline topoisomerase I poisons lacking the 3-nitro toxicophore” (J Med Chem, 2015)
